High-throughput results deposited in PubChem by The Scripps Research Institute Molecular Screening Center.
Rows were chosen to be rich in hits. Some 3.3% of all compounds tested hit in one or more screens of this group.
ABHD4 inh – inhibits mouse alpha/beta hydrolase domain 4; purified mABHD4, FP-Rh probe fluorescence polarization; inhibition, % at 8.92 µM; 370,000 compounds, 0.54% hits;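 active means inhibition exceeding the mean over every tested compound plus 3 SD, cut at about 30% in these data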;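 further: 0% = plate median of compound wells and 100% = S159A mutant with DMSO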
Target sequence (Q8VD66 whole entry, looked up, the tested form may be a part): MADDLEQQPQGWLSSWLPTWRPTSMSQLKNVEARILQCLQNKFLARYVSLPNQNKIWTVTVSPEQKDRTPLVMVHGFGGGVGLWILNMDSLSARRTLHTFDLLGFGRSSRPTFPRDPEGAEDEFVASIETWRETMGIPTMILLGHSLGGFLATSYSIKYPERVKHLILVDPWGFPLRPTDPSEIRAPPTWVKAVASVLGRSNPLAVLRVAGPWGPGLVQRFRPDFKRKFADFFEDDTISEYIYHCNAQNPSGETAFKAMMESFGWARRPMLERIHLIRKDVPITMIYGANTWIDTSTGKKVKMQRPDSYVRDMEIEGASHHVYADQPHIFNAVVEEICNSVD
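Test system: mouse ABHD4 enzyme, wild type. Reagent: FP-Rh fluorescent activity-based probe, added after compound pre-incubation. Timing: pre-incubation 45 min, probe exposure 60 min, at 25 °C. Technique: FP readout, ex 525 nm / em 598 nm. Benchmarks: high control S159A mutant with DMSO, low control median of compound wells.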
SIAE primary – blocks human sialic acid acetylesterase. AID 1053197. Q9HAT2. 370,000 compounds, 0.69% hits. SIAE FP-Rh probe binding, fluorescence polarization. inhibition, % at 9.66 µM;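 active means inhibition above a cutoff: mean of compounds within the control limits plus 3 SD of those, cut at about 17% in these data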;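 further: 0% = plate median of compound wells and 100% = probe without SIAE protein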
PRMT1 FP inh – blocks human protein arginine methyltransferase 1. Q99873. recombinant PRMT1, activity-based probe fluorescence polarization. inhibition, % at 2.79 µM. 370,000 compounds, 1.3% hits;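 active means inhibition above about 21% made by adding two undisclosed values, limit read from the data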
TCR CD3 inh – human TCR-CD3 binding inhibition | AID 651800 | TAMRA-labeled TCR probe fluorescence, biochemical | inhibition, % at 9.4 µM | 360,000 compounds, 0.37% hits;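 further: recombinant mutant TCR 2C K166C tagged with TAMRA read by polarization; 0% = receptor in buffer alone and 100% = receptor with positive control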
rCAG binder – r(CAG) repeat RNA binding. 370,000 compounds, 1.3% hits. TO-PRO-1 dye displacement fluorescence. inhibition, % at 3 µM;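 active means inhibition above the plate cutoff, the mean of all test compounds on that plate plus 3 SD, cut at about 35% in these data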;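 further: 0% = DMSO alone and 100% = 100 µM mitoxantrone as full dye displacement; higher means more dye released from RNA so lower well fluorescence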
BSA TAMRA ctr – counter-screen for TCR-CD3 interaction inhibitors: BSA probe; shares compounds with TCR CD3 inh; TAMRA-labeled BSA probe fluorescence counterscreen; inhibition, % at 9.4 µM; 1,200 compounds, 10% hits; in the data active means inhibition above about 23%;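 further: 0% = buffer low control and 100% = reference high control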
TCR-CD3 conf – TCR-CD3 interaction inhibition, confirmation | shares compounds with TCR CD3 inh | TAMRA-labeled TCR probe fluorescence binding assay | inhibition, % at 9.4 µM | 1,200 compounds, 48% hits | AID 652036
Starred values were filed as active, the others as inactive. Unless noted, no stated cut-off is given here; in the data, active means inhibition above about 19%; inactive means the rest.

Screening O=C(NNC(=O)c1cccc2ccccc12)c1ccccc1O returned ABHD4 inh 12, SIAE primary 6, PRMT1 FP inh -1, TCR CD3 inh 28*, rCAG binder 2, BSA TAMRA ctr -12 and TCR-CD3 conf 17.
`O=C(C(=O)N1CCC(CNS(=O)(=O)c2cc(C(F)(F)F)cc(C(F)(F)F)c2)CC1)c1cc2ccccc2o1` gave ABHD4 inh 2, SIAE primary -4, PRMT1 FP inh 5, TCR CD3 inh 0 and rCAG binder 3.
`Cc1cc(N2C(=O)C(O)=C(C(=O)c3ccc(C)o3)C2c2cccc(Oc3ccccc3)c2)no1` (stereo unspecified) gave ABHD4 inh -4, SIAE primary -2, PRMT1 FP inh -2, TCR CD3 inh 4 and rCAG binder 31.
For Cc1c(NC(=S)N/N=C/c2ccc([N+](=O)[O-])cc2O)c(=O)n(-c2ccccc2)n1C the results were ABHD4 inh 7, SIAE primary 8, PRMT1 FP inh 4, TCR CD3 inh 24*, rCAG binder 12, BSA TAMRA ctr 8 and TCR-CD3 conf 11.
Screening Cc1onc(-c2ccccc2)c1C(=O)NN=Cc1cc(Cl)cc(Cl)c1O returned ABHD4 inh 13, SIAE primary 8, PRMT1 FP inh -1, TCR CD3 inh 27*, rCAG binder 29, BSA TAMRA ctr -12 and TCR-CD3 conf 34*.
CC(CCc1ccccc1)NC(=O)COC(=O)c1ccc(NC(=O)CC#N)cc1 (stereo unspecified) was read as ABHD4 inh -6, SIAE primary -35, PRMT1 FP inh 0, TCR CD3 inh 30*, rCAG binder 10, BSA TAMRA ctr 2 and TCR-CD3 conf 3.
Screening O=C(CCc1ccccc1)NNC(=O)c1cc(Cl)ccc1O returned ABHD4 inh -5, SIAE primary 0, PRMT1 FP inh 6, TCR CD3 inh 24*, rCAG binder 5, BSA TAMRA ctr 49* and TCR-CD3 conf 47*.
For CCCC(=O)Nc1ccc2c(c1)C(=O)N(C)[C@H]1CC[C@@H](CC(=O)OC)O[C@@H]1CO2 the results were ABHD4 inh 3, SIAE primary 0, PRMT1 FP inh 4 and rCAG binder 0.
O=C1C2CCCN2C(=S)N1c1ccc(Cl)cc1 (stereo unspecified) was read as ABHD4 inh 7, SIAE primary -24, PRMT1 FP inh 12, TCR CD3 inh 27*, rCAG binder 6, BSA TAMRA ctr 6 and TCR-CD3 conf 21*.
Screening CCOC(=O)Cn1c(=NC(=O)c2cc(-c3cccs3)nc3ccccc23)sc2cc(S(N)(=O)=O)ccc21 returned ABHD4 inh -27, SIAE primary -18, PRMT1 FP inh -2, TCR CD3 inh 38*, rCAG binder 29, BSA TAMRA ctr 4 and TCR-CD3 conf 21*.
CCOC(=O)[C@]12CCCCC/C=C\1N(Cc1ccc(OC)cc1)C(=O)[C@H]2CC(=O)NCCC(C)C was read as ABHD4 inh -3, SIAE primary 2, PRMT1 FP inh -4 and rCAG binder -1.
Screening Cc1c[nH]c2cccc(-c3ccc(OCc4ccccc4)cc3)c12 returned ABHD4 inh -5, SIAE primary 12, PRMT1 FP inh -1 and rCAG binder 7.
CN1C(=O)NC(c2ccccc2[N+](=O)[O-])C2=C1CC(C)(C)CC2=O (stereo unspecified) was read as ABHD4 inh 8, SIAE primary 1, PRMT1 FP inh 18, TCR CD3 inh 6 and rCAG binder 5.
COCCNC(=O)c1ccc(N2CC3CC(C2)c2cccc(=O)n2C3)c(NC(=O)c2ccccc2Br)c1 (stereo unspecified) was read as ABHD4 inh -1, SIAE primary -2, PRMT1 FP inh 1, TCR CD3 inh 49*, rCAG binder -1, BSA TAMRA ctr 7 and TCR-CD3 conf 2.
For O=C(O)/C=C/c1ccc(S(=O)(=O)Nc2ccccc2C(=O)Nc2ccc(F)cc2)cc1 the results were ABHD4 inh -8, SIAE primary -7, PRMT1 FP inh 2, TCR CD3 inh -5 and rCAG binder 20.
Screening CC1(C)c2ccccc2N(CC(N)=O)C12C=Cc1ccccc1O2 (stereo unspecified) returned ABHD4 inh -32, SIAE primary -14, PRMT1 FP inh -1, TCR CD3 inh -3 and rCAG binder 1.
Cc1cccc(C)c1NC(=O)CN1C(=O)NC(C)(CCc2ccccc2)C1=O (stereo unspecified) was read as ABHD4 inh -2, SIAE primary -1, PRMT1 FP inh -1, TCR CD3 inh 59*, rCAG binder -6, BSA TAMRA ctr 4 and TCR-CD3 conf 6.
O=C(O)/C=C1\CCCc2ccccc2C1O (stereo unspecified) was read as ABHD4 inh 0, SIAE primary -4, PRMT1 FP inh -5, TCR CD3 inh -2 and rCAG binder 3.
`COc1ccc(OC[C@@H](O)CN2CCC(C(O)(c3ccccc3)c3ccccc3)CC2)cc1` gave ABHD4 inh -5, SIAE primary -8, PRMT1 FP inh -3 and rCAG binder 0.
For COC(=O)Cn1c(=NC(=O)c2cc(-c3cccs3)nc3ccccc23)sc2cc(S(N)(=O)=O)ccc21 the results were ABHD4 inh -105, SIAE primary -64, PRMT1 FP inh 1, TCR CD3 inh 57*, rCAG binder 31, BSA TAMRA ctr 10 and TCR-CD3 conf 31*.
`CN1CCc2c(c3ccccc3n2Cc2ccccc2)C1` gave ABHD4 inh -7, SIAE primary 7, PRMT1 FP inh -2, TCR CD3 inh -7, rCAG binder 2, BSA TAMRA ctr 2 and TCR-CD3 conf 3.
For CC(C)(C)NC(=O)C(c1ccc(-c2ccccc2)cc1)n1c(=O)c(-c2ccco2)nc2ccccc21 (stereo unspecified) the results were ABHD4 inh -1, SIAE primary -13, PRMT1 FP inh 3, TCR CD3 inh 5 and rCAG binder 37*.
For Cc1ccc(C(=O)Nc2nnc(CC(=O)N/N=C/c3ccc(O)c(O)c3)s2)cc1 the results were ABHD4 inh 14, SIAE primary 4, PRMT1 FP inh -2, TCR CD3 inh 34*, rCAG binder 16, BSA TAMRA ctr -18 and TCR-CD3 conf 68*.
For O=C(OC12CCCN(C1)/C(=C/c1cccnc1)C2)C1CCCCC1 (stereo unspecified) the results were ABHD4 inh -1, SIAE primary -2, PRMT1 FP inh 0 and rCAG binder -2.
For O=C(NNC(=O)C1COc2ccccc2O1)c1ccccc1O (stereo unspecified) the results were ABHD4 inh 6, SIAE primary 7, PRMT1 FP inh 1, TCR CD3 inh 29*, rCAG binder 2, BSA TAMRA ctr -12 and TCR-CD3 conf 25*.
For O=C(NNC(=O)c1ccccc1O)c1cc2ccccc2o1 the results were ABHD4 inh 16, SIAE primary 0, PRMT1 FP inh 0, TCR CD3 inh 33*, rCAG binder 8, BSA TAMRA ctr -9 and TCR-CD3 conf 22*.
Screening COc1ccc(C(=O)NNC(=O)COc2ccc(Cl)cc2)c(OC)c1 returned ABHD4 inh -1, SIAE primary 10, PRMT1 FP inh -3, TCR CD3 inh 25*, rCAG binder -4, BSA TAMRA ctr -20 and TCR-CD3 conf 24*.
